In ChEMBL document CHEMBL3352225, “Bioreductively Activated Reactive Oxygen Species (ROS) Generators as MRSA Inhibitors” (ACS Med Chem Lett, 2014):
In brackets after ≈: the same amount, converted by molar mass. Several values for one entry are separate records, joined by “and”; a condition that tells them apart may be missing. Equal values may be shown once. Activity calls are given as the source filed them. No cut-off for these calls is given here.

Assays:
[1] = test system: Staphylococcus aureus; experiment: Antimicrobial activity against methicillin-sensitive Staphylococcus aureus ATCC 29213 after 18 to 20 hrs by microbroth dilution technique; type: functional
Outline: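 MIC taken as the lowest concentration that prevents visible bacterial growth of MSSA 29213, reported in μg/mL.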

[2] = test system: Staphylococcus aureus; experiment: Antimicrobial activity against methicillin-resistant Staphylococcus aureus 7425 after 18 to 20 hrs by microbroth dilution technique; type: functional
Outline: (§1)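 Broth microdilution MIC, taken as the lowest concentration preventing visible growth. MRSA 33591 was the reference strain and the others were clinical MRSA isolates. Vancomycin was tested alongside as comparator. Values are reported in μg/mL and μM.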

[3] = test system: Staphylococcus aureus; experiment: Antimicrobial activity against Staphylococcus aureus assessed as extracellular H2O2 generation at 2 ug/ml measured after 60 mins by Amplex Red-based fluorescence assay; type: functional, organism-based
Outline: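 S. aureus cells were exposed to compound for 60 min, and H2O2 released into the medium was quantified by Amplex Red fluorescence as a surrogate marker for intracellular ROS. Untreated bacteria served as the control.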

[4] = test system: Staphylococcus aureus; experiment: Antimicrobial activity against methicillin-resistant Staphylococcus aureus K-1 after 18 to 20 hrs by microbroth dilution technique; type: functional; outline: as §1
[5] = test system: Staphylococcus aureus; experiment: Antimicrobial activity against methicillin-sensitive Staphylococcus aureus ATCC 29213 assessed as growth inhibition at 8 times MIC measured over 3 hrs in presence of thiourea; type: functional, organism-based
[6] = test system: Staphylococcus aureus; experiment: Antimicrobial activity against Staphylococcus aureus assessed as intracellular superoxide generation measured as formation of 2-OH-E+ measured after 1 hr by dihydroethidium assay; type: functional, organism-based
Outline: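 Intact S. aureus cells were incubated with DHE across a range of compound concentrations. Products were 2-hydroxyethidium (2-OH-E+), which is superoxide-specific, and ethidium (E+), which comes from nonspecific oxidation. Untreated bacteria served as the control.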

[7] = test system: Staphylococcus aureus; experiment: Antimicrobial activity against methicillin-resistant Staphylococcus aureus B853 after 18 to 20 hrs by microbroth dilution technique; type: functional; outline: as §1
[8] = Cytotoxicity against human A549 cells after 72 hrs by MTT assay; type: cell-based
[9] = test system: Staphylococcus aureus; experiment: Antimicrobial activity against methicillin-sensitive Staphylococcus aureus ATCC 29213 assessed as intracellular oxidative species generation at 0.5 ug/ml measured after 1 hr by dichlorofluorescein-diacetate fluorescence assay; type: functional, organism-based
[10] = test system: Staphylococcus aureus; experiment: Antimicrobial activity against methicillin-resistant Staphylococcus aureus 33591 after 18 to 20 hrs by microbroth dilution technique; type: functional; outline: as §1
[11] = H2O2 generation in buffer at pH 7.4 at 2 ug/ml measured after 5 mins by Amplex Red-based fluorescence assay in presence of DT-diaphorase
[12] = Selectivity index, ratio of GI50 for human A549 cells to MIC for methicillin-resistant Staphylococcus aureus 33591
[13] = test system: Staphylococcus aureus; experiment: Antimicrobial activity against methicillin-resistant Staphylococcus aureus B19506 after 18 to 20 hrs by microbroth dilution technique; type: functional; outline: as §1
[14] = test system: Staphylococcus aureus; experiment: Antimicrobial activity against methicillin-resistant Staphylococcus aureus E151 after 18 to 20 hrs by microbroth dilution technique; type: functional; outline: as §1
[15] = test system: Staphylococcus aureus; experiment: Induction of DNA damage in methicillin-sensitive Staphylococcus aureus ATCC 29213 assessed as upregulation of RecA expression at 6.7 times MIC measured after 120 mins by PCR analysis; type: functional, organism-based
[16] = Superoxide generation in buffer at pH 7.4 assessed as formation of 2-OH-E+ at 200 to 500 ug/ml measured after 10 mins by dihydroethidium assay in presence of DT-diaphorase
Outline: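 Compound was incubated with NQO1 (DT-diaphorase). The DHE-derived products 2-OH-E+ (superoxide-specific) and E+ (nonspecific oxidation) were separated and quantified by HPLC. The control was compound in pH 7.4 buffer without enzyme.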

[17] = test system: Staphylococcus aureus; experiment: Antimicrobial activity against methicillin-resistant Staphylococcus aureus E9902 after 18 to 20 hrs by microbroth dilution technique; type: functional; outline: as §1
[18] = test system: Staphylococcus aureus; experiment: Antimicrobial activity against methicillin-resistant Staphylococcus aureus 7419 after 18 to 20 hrs by microbroth dilution technique; type: functional; outline: as §1
[19] = test system: Staphylococcus aureus; experiment: Antimicrobial activity against methicillin-resistant Staphylococcus aureus B21838 after 18 to 20 hrs by microbroth dilution technique; type: functional; outline: as §1
[20] = test system: Staphylococcus aureus; experiment: Antimicrobial activity against methicillin-resistant Staphylococcus aureus B0085 after 18 to 20 hrs by microbroth dilution technique; type: functional; outline: as §1
[21] = Superoxide generation in buffer at pH 7.4 at 25 uM measured at 1 min interval for 4 mins by luminol-based chemiluminescence assay in presence of DT-diaphorase
Outline: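 Superoxide from compound plus NQO1 (DT-diaphorase) was followed as a time course by luminol chemiluminescence. The control was compound alone in pH 7.4 buffer.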

[22] = test system: Staphylococcus aureus; experiment: Antimicrobial activity against methicillin-resistant Staphylococcus aureus 7386 after 18 to 20 hrs by microbroth dilution technique; type: functional; outline: as §1
[23] = test system: Staphylococcus aureus; experiment: Antimicrobial activity against methicillin-resistant Staphylococcus aureus E288 after 18 to 20 hrs by microbroth dilution technique; type: functional; outline: as §1

Question: For `O=C1c2ccccc2C(=O)c2c1c1ccccc1c(=O)n2Cc1ccccc1`, which MIC [1] is on record?
Answer: > 32 µg/mL

Question: With `COc1ccc(Cn2c3c(c4ccccc4c2=O)C(=O)c2ccccc2C3=O)cc1` as the compound, how does the MIC [1] read?
Answer: 32 µg/mL (≈ 80.9 µM)

Question: Which MIC [1] does the source give for `O=C1c2ccccc2C(=O)c2c1c1ccccc1c(=O)n2Cc1ccc(C(F)(F)F)cc1` here?
Answer: > 32 µg/mL

Question: For `O=C1c2ccccc2C(=O)c2c1c1ccccc1c(=O)n2Cc1ccc(Cl)cc1`, which MIC [1] is on record?
Answer: > 32 µg/mL

Question: With `O=C1c2ccccc2C(=O)c2c1c1ccccc1c(=O)n2C1CCCCC1` as the compound, how does the MIC [1] read?
Answer: > 32 µg/mL

Question: For `C[C@@H]1O[C@@H]1P(=O)(O)O` [FOSFOMYCIN], which MIC [1] is on record?
Answer: 8 µg/mL (≈ 57.9 µM)

Question: Which MIC [1] does the source give for `Cn1c2c(c3ccccc3c1=O)C(=O)c1ccccc1C2=O` here?
Answer: 1 µg/mL (≈ 3.46 µM)

Question: Which MIC [1] does the source give for `COc1cc(Cn2c3c(c4ccccc4c2=O)C(=O)c2ccccc2C3=O)cc(OC)c1OC` here?
Answer: 8 µg/mL (≈ 17.6 µM)

Question: For `CCCn1c2c(c3ccccc3c1=O)C(=O)c1ccccc1C2=O`, which MIC [1] is on record?
Answer: > 32 µg/mL

Question: For `C=CCn1c2c(c3ccccc3c1=O)C(=O)c1ccccc1C2=O`, which MIC [1] is on record?
Answer: > 32 µg/mL

Question: With `CCn1c2c(c3ccccc3c1=O)C(=O)c1ccccc1C2=O` as the compound, how does the MIC [1] read?
Answer: > 32 µg/mL

Question: With `NC[C@H]1O[C@H](O[C@H]2[C@H](O)[C@@H](O[C@H]3O[C@H](CO)[C@@H](O)[C@H](N)[C@H]3O)[C@H](N)C[C@@H]2N)[C@H](N)C[C@@H]1O` [TOBRAMYCIN] as the compound, how does the MIC [1] read?
Answer: 1 µg/mL (≈ 2.14 µM)

Question: For `O=C1c2ccccc2C(=O)c2c1c1ccccc1c(=O)n2Cc1ccccc1C(F)(F)F`, which MIC [1] is on record?
Answer: > 32 µg/mL

Question: With `CN[C@H](CC(C)C)C(=O)N[C@H]1C(=O)N[C@@H](CC(N)=O)C(=O)N[C@H]2C(=O)N[C@H]3C(=O)N[C@H](C(=O)N[C@H](C(=O)O)c4cc(O)cc(O)c4-c4cc3ccc4O)[C@H](O)c3ccc(c(Cl)c3)Oc3cc2cc(c3O[C@@H]2O[C@H](CO)[C@@H](O)[C@H](O)[C@H]2O[C@H]2C[C@](C)(N)[C@H](O)[C@H](C)O2)Oc2ccc(cc2Cl)[C@H]1O` [VANCOMYCIN] as the compound, how does the MIC [2] read?
Answer: 0.12 µg/mL (≈ 0.0828 µM)

Question: Which MIC [1] does the source give for `O=C1c2ccccc2C(=O)c2c1c1ccccc1c(=O)n2Cc1ccc([N+](=O)[O-])cc1` here?
Answer: 8 µg/mL (≈ 19.5 µM)

Question: For `COC(=O)Cn1c2c(c3ccccc3c1=O)C(=O)c1ccccc1C2=O`, which MIC [1] is on record?
Answer: > 32 µg/mL

Question: With `C#CCn1c2c(c3ccccc3c1=O)C(=O)c1ccccc1C2=O` as the compound, how does the Activity [3] read?
Answer: Active

Question: And the MIC [4]?
Answer: 0.25 µg/mL and 0.8 µM

Question: What about the “growth inhibition (GI)” value [5] of the same compound?
Answer: inactive

Question: And the Activity [6]?
Answer: Dose-dependent effect

Question: What about the MIC [2] of the same compound?
Answer: 0.12 µg/mL and 0.38 µM

Question: And the MIC [7]?
Answer: 1 µg/mL and 3.19 µM

Question: What about the MIC [1] of the same compound?
Answer: 0.5 µg/mL (≈ 1.6 µM)

Question: And the GI50 at 72 h [8]?
Answer: 8.6 µM

Question: What about the Activity [9] of the same compound?
Answer: Active

Question: What about the MIC [10] of the same compound?
Answer: 0.5 µg/mL and 1.6 µM

Question: And the Activity [11]?
Answer: Active

Question: And the “Selectivity Index” value [12]?
Answer: >5

Question: What about the MIC [13] of the same compound?
Answer: 0.06 µg/mL and 0.19 µM

Question: And the MIC [14]?
Answer: 0.5 µg/mL and 1.6 µM

Question: What about the Activity [15] of the same compound?
Answer: Active

Question: What about the Activity [16] of the same compound?
Answer: Active

Question: What about the MIC [17] of the same compound?
Answer: 0.5 µg/mL and 1.6 µM

Question: What about the MIC [18] of the same compound?
Answer: 0.12 µg/mL and 0.38 µM

Question: And the MIC [19]?
Answer: 0.5 µg/mL and 1.6 µM

Question: What about the MIC [20] of the same compound?
Answer: 0.5 µg/mL and 1.6 µM

Question: And the Activity [21]?
Answer: Active

Question: What about the MIC [22] of the same compound?
Answer: 1 µg/mL and 3.19 µM

Question: And the MIC [23]?
Answer: 0.5 µg/mL and 1.6 µM
